Measured values: the EternaBench riboswitch data

Test system: MS2 coat protein
Experiment: apparent Kd, MS2 coat protein; higher = weaker binding; RNA-MaP array; FMN 200 µM where present
Outline: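 The apparent Kd is reported as the median of filtered per-cluster binding-curve fits. To get these curves, designs transcribed by stalled E. coli RNA polymerase on Illumina sequencing-chip clusters were titrated with SNAP-549-labelled MS2 coat protein from 0.7 or 1.5 nM, doubling to 3 µM. Titrations were run without and then with constant ligand in 100 mM Tris-HCl pH 7.5, 80 mM KCl, 4 mM MgCl2, BSA, DTT, yeast tRNA and Tween-20, and green signal was normalised to red-channel RNA signal and control-cluster median Fmax.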

[1] = designed as: ON switch for flavin mononucleotide, no ligand
[2] = ligand present: flavin mononucleotide, designed as: ON switch for flavin mononucleotide
[3] = designed as: OFF switch for flavin mononucleotide, no ligand
[4] = ligand present: flavin mononucleotide, designed as: OFF switch for flavin mononucleotide

Sequence	apparent Kd [1] [nM]	apparent Kd [2] [nM]	apparent Kd [3] [nM]	apparent Kd [4] [nM]
GCUCUGGCAUGAGGAUAUGGUCAGCUUUGCUGACCAGAAGGCAUGUCAAUAGACAUGAGGAUCACCCAUGUAGUUAACAGAGCA	538	37.3		
GCUGACGAUGUAGGAUAUCUCGACGAUAAGUCGAGAGAAGGACAUGAGGAUCACCCAUGUCUCAAAACGUCAGCGAGGAAACUC			16.4	17.4
GCUGCAUAGGCAGGAUAUGCAAAAGCAGAUGCAAAGCAUCUGCAAUAAACAUGAGGAUCACCCAUGUAGAAGGGCCUGUGCAGU			20.8	19.4
GCUGCAUAGGCAGGAUAUGCAAUAAUUUAAAUAAAAUAUAAUAAAUUAACAUGAGGAUCACCCAUGUAGAAGGGCCUGUGCAGU			19.8	19.2
GCUGCUAUCGCAGGAUAUUACAUGGGAAAUAAAACAUGAGGAUCACCCAUGUAAAAUAUCGUAAAUAAGAAGGGCGAUAGCAGC	84.6	1180		
GCUUGAGCUGUGAGGAUAUGAGUUCGGAAAUGAGCUUAGAAGGCACAUGAGGAUCACCCAUGUAAGGUUCGAGU			38	17.7
GCUUGUGUUGAGGAUAUGCGCCGGCUCGCUGGCGCAGAAGGCGGCACAUGAGGAUCACCCAUGUCAGUUCGCGA			27.5	255
GCUUUACUGGUCAGGAUAUACAUUUGCUACUCUUUGUAGAAGGGACAUGAGGAUCACCCAUGUACUUUACAUUC			15.3	16.6
GGAACUCAUGUAGGAUAUGCAUGGCGAAGCUACGCAGAAGGACAUGAGGAUCACCCAUGUUCUAGCGUCUGGAGACAGAUGCAA			174	126
GGAAUAAAUGCAGGAUAUACGUGGAAAGCCUUCAACAUGAGGAUCACCCAUGUAGAAGGGCAUCUCCCGACCGAAUCGGAUCUC			5.72	6.25
GGAAUACAUGAGGAUCACCCAUGUAAGGAUAUGCUGAUUAACACGGAAUAAUUAUGCAGCAGAAGGUACAAAGG			113	91.1
GGACACCGAUCAGGAUAUACACGGCAUUCCAGAAACAUGAGGAUCACCCAUGUAGAAGGGAUCUGCGUCCUAAACAUAUCCAUU			5.12	9.28
GGACAGCGAGGAUAUACGUGUACGUUAUCCUCUAUGGGUCAACAUGAGGAUCACCCAUGUAGAAGGCGCAUAAU			19.4	28.1
GGACAUGUCGUCUACAUGAGGAUCACCCAUGUCGAUAGACAUGAGGAUAUCGAUAAGAAUUGUAUCGAGAAGGCAUGCAGGUCC	19.8	21.6		
GGACCACAUCAGGAUAUGACUAGCUUCGGCUAGUCAGAAGGGAUGACAUGAGGAUCACCCAUGUGAUCAGGUCC			77.5	127
GGACCUCCUGAGGAUAUUGUAUCACCUGAUUGAUAAGAAGGCAGAACAUGAGGAUCACCCAUGUGGGUACUCGG			168	145
GGACGACACAUGAACAUGAGGAUCACCCAUGUAACUAGACAUGAGGAUAUGGAUCCUAAUUGGAUCCAGAAGGCAUGGUCGUCC	179	31.7		
GGACGGAAAGUGAGGAUAUGCUCUACCUCGGUAGAGCAGAAGGCACAUGAGGAUCACCCAUGUGAUUGCUGUUC			27.1	261
GGACGUAAAGAGAAGGGCUACUGGUUGAAACCUGCGGCCUCUGGAACAUGAGGAUCACCCAUGUAGCAGGAUAUCUUUGCAUCA			180	14.7
GGACGUCACAUCUACAUGAGGAUCACCCAUGUCUCUUGAGAUGAGGAUAUGUAUACGAAUCGUUUAUAGAAGGCAUGGACGUCC	348	325		
GGACGUCACAUUCACAUGAGGAUCACCCAUGUCAAAAGACAUGAGGAUAUGGAUCCUAAUUGGAUCCAGAAGGCAUGGACGUCC	1140	70.6		

Sequence	apparent Kd [1] [nM]	apparent Kd [2] [nM]	apparent Kd [3] [nM]	apparent Kd [4] [nM]
GGACGUCUCAUUAACAUGAGGAUCACCCAUGUCGAUAGACAUGAGGAUAUGGAUCCGAAUCGGAUCCAGAAGGCAUGGACGUCC	1170	72.4		
GGACGUGACAUUAACAUGAGGAUCACCCAUGUCAAAAGACAUGAGGAUAUGGAUCCGAAAAGGAUCCAGAAGGCAUGCACGUCC	587	37.1		
GGAGAGUUCACAGGAUAUCAUGGGUAGUUAUUUUGAGAAGGGUGAACAAGGAACAUGAGGAUCACCCAUGUAUCCUGGAAGGGC	39.9	60.5		
GGAGCACACAUUAACAUGAGGAUCACCCAUGUCACAAGACAUGAGGAUAUGGAUCCGAAAAGGAUCCAGAAGGCAUGGUGCUCC	657	28		
GGAGCCAGCACCGAGGAUAUUCAUAUUAAAACAUGAGGAUCACCCAUGUAGGCCAGAAGGCCUUGGGAGAAGGCGGACUGGCUCG	206	11.4		
GGAGCCGGCACCGAGGAUAUUCAUAUUAAAACAUGAGGAUCACCCAUGUAGCUCGAAAGAGCUUGGGAGAAGGCGGAUCGGCUCG	840	43.1		
GGAGCUACAACCGACGGAUAGAUGCAGGAUAUGCUCACAUGAGGAUCACCCAUGUGCUGAAACUGGCAGAAGGGUAUCACCGCC	7.83	4.59		
GGAGCUCAUCAAUACAUGAGGAUCACCCAUGUCGAAUGAUAUGAGGAUAUGCAUCGGAAAACGAUGUAGAAGGCAUAGAGCUCC	15.3	6.63		
GGAGGACAUCAAUACAUGAGGAUCACCCAUGUCGAAUGAUAUGAGGAUAUGCAUCGGAAAACGAUGUAGAAGGCAUAGUCCUCC	15.1	6.06		
GGAUAGGACAGAGGAUAUACAGAUAGGAUCUACUAUCAAACAGUCCUUACAUGAGGAUCACCCAUGUAGAAGGCUGUCCUAUCG			19.4	87.4
GGAUAGGACAGAGGAUAUACGUGCUAGAGAUACUAGCAAAAUUCCCUCACAUGAGGAUCACCCAUGUAGAAGGCUGUCCUAUCG			5.68	49.6
GGAUAGGACAGAGGAUAUACGUGCUAGAGAUACUAGCAAAAUUUCCUCACAUGAGGAUCACCCAUGUAGAAGGCUGUCCUAUCU			45.2	882
GGAUAGGACAGAGGAUAUACGUGCUAGAGAUACUAGCAAAAUUUCCUCACAUGAGGAUCACCCAUGUAGAAGGCUGUCCUCUCG			18	409
GGAUAGUGAGGAUAUCGAUGUUAGGAGGAGUAGAUAGGAGGCGAGAAGGCACAUGAGGAUCACCCAUGUAUGGA			58.7	45.5
GGAUAUAUGAAGGGCGAACGCGCACAUGAGGAUCACCCAUGUAGAAGGCGGUCCGCAACGCGGAUCGAGGAUAUAUAGUAUACG			19.1	17.3
GGAUAUAUUACAUGAGGAUCACCCAUGUCAGAACGGGUAAUCAGAAGGUACUAUUAGAGAAAGAGUAAGGAUAUGAUUAUAUCC	801	165		
GGAUCAUGAGGAUAUCGAGGUUAGUACAUGAGGAUCACCCAUGUUAUCCAGGUCUCGUUUCGAGAAGGCAUGAUCC			21.5	29.9
GGAUCCAACACAGGAUAUGCUGGACUUUGUCCAGCAGAAGGGUGAAGAACAUGAGGAUCACCCAUGUGGAUCCAUACAUUUAAU	254	15.7		
GGAUCGAAUGUCAGGAUAUGCUGGUCCUUGGAUCAGCAGAAGGGACAUGAGGAUCACCCAUGUGACGACGGUCC			64.7	503
GGAUCGUAUGUCAGGAUAUACCACUGGAUACAGUGGUAGAAGGGACAUGAGGAUCACCCAUGUCCUAUCGAUCC			13	16.6
